Experimental data from ChEMBL document CHEMBL1125763, “Structure-activity studies of antitumor agents based on pyrrolo[1,2-a]benzimidazoles: new reductive alkylating DNA cleaving agents” (J Med Chem, 1991).
Each block holds one compound with its values, some of them ahead of it.

Assays:
WiDr = assay: In vitro inhibition of WiDr colon cancer cell line; assay type: functional, cell-based; conditions: Homo sapiens
In short: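 Cells plated at 50 000 per well in 96-well trays. Drugs dissolved in DMSO as stock, then diluted in buffer and added to wells. IC50 was calculated from concentration–survival curves over a concentration range giving 0–100% survival.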

A2780 [1] = assay: In vitro inhibition of 2780/S ovarian cancer cell line; assay type: functional, cell-based; conditions: Homo sapiens
In short: (§1)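 Cell growth inhibition: cells plated at 50 000/well; drugs dissolved in DMSO as stock and diluted in buffer before addition. IC50 taken from concentration-survival curves over a range of concentrations giving 0-100% survival.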

2008/R [2] = assay: In vitro inhibition of 2008/R ovarian cancer cell line; NA= Not achievable; assay type: functional, cell-based, Homo sapiens; in short: as §1
SW480 = assay: In vitro inhibition of SW480 colon cancer cell line; assay type: functional, cell-based; conditions: Homo sapiens; in short: as §1
2008/S [3] = assay: In vitro inhibition of 2008/S ovarian cancer cell line; NA= Not achievable; assay type: functional, cell-based, Homo sapiens; in short: as §1
A2780 [4] = assay: In vitro inhibition of 2780/DOX ovarian cancer cell line; assay type: functional, cell-based; conditions: Homo sapiens; in short: as §1
RPMI-8226 [5] = assay: In vitro inhibition of […] myeloma cancer cell line; assay type: functional, cell-based; conditions: Homo sapiens; in short: as §1
Ovarian carcinoma cell = assay: Inhibitory activity against ovarian cancer cell line; NA= Not achievable; assay type: functional, cell-based, Homo sapiens
In short: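 Fresh human tumor chemosensitivity assay: ovarian cancers removed surgically from patients, minced, and plated on soft agar as a single-cell suspension.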

2008/R [6] = assay: In vitro inhibition of 2008/R ovarian cancer cell line; assay type: functional, cell-based; conditions: Homo sapiens; in short: as §1
RPMI-8226 [7] = assay: Dose-Response relationship for DNA single-strand cleavage with the compound in human 8226 multiple myeloma cells at a concentration of 10 ug/mL x1 hr; assay type: functional
RPMI-8226 [8] = assay: Dose-Response relationship for DNA single-strand cleavage with the compound in human 8226 multiple myeloma cells at a concentration of 0.1 ug/mL x1 hr.; assay type: functional
RPMI-8226 [9] = assay: Dose-Response relationship for DNA single-strand cleavage with the compound in human 8226 multiple myeloma cells at a concentration of 1.0 ug/mL x1 hr; assay type: functional
2008/S [10] = assay: In vitro inhibition of 2008/S ovarian cancer cell line; assay type: functional, cell-based; conditions: Homo sapiens; in short: as §1

Structure (SMILES): CC1=CC(=O)c2nc3n(c2C1=O)CCC3OC(N)=O (configuration not stated)
- IC50 (WiDr): 10000 nM

Structure (SMILES): CC1=C(N2CC2)C(=O)c2nc3n(c2C1=O)CCC3
- IC50 (WiDr): 15 nM

Structure (SMILES): CC1=C(N2CC2)C(=O)c2nc3n(c2C1=O)CCC3OC(N)=O (configuration not stated)
- IC50 (WiDr): 100 nM
- IC50 (A2780 [1]): 100 nM
- IC50 (2008/R [2]): Not Active
- IC50 (SW480): 19 nM
- IC50 (2008/S [3]): Not Active
- IC50 (A2780 [4]): 200 nM
- IC50 (RPMI-8226 [5]): 140 nM

Structure (SMILES): CC(=O)NC1=C(C)C(=O)c2c(nc3n2CCC3)C1=N
- IC50 (WiDr): 10000 nM

Structure (SMILES): CC(=O)NC1=C(C)C(=O)c2c(nc3n2CCC3OC(N)=O)C1=O (configuration not stated)
- IC50 (WiDr): 16000 nM

Structure (SMILES): CC1=C(N(C)C)C(=O)c2nc3n(c2C1=O)CCC3OC(N)=O (configuration not stated)
- IC50 (WiDr): 13000 nM

Structure (SMILES): CC1=C(N(C)C)C(=O)c2nc3n(c2C1=O)CCC3
- IC50 (WiDr): 13000 nM

Structure (SMILES): CC(=O)OC1CCn2c1nc1c2C(=O)C(C)=C(N2CC2)C1=O (configuration not stated)
- IC50 (Ovarian carcinoma cell): Not Active
- IC50 (WiDr): 10 nM
- IC50 (A2780 [1]): 0.6 nM
- IC50 (2008/R [6]): 7 nM
- IC50 (SW480): 9 nM
- IC50 (A2780 [4]): 16 nM
- Cleavage (RPMI-8226 [7]): 469
- Cleavage (RPMI-8226 [8]): 59
- Cleavage (RPMI-8226 [9]): 321
- IC50 (2008/S [10]): 7 nM
- IC50 (RPMI-8226 [5]): 100 nM

Continued, values first:

- IC50 (WiDr): 10000 nM
Structure (SMILES): CC(=O)OC1CCn2c1nc1c2C(=O)C(C)=C(N(C)C)C1=O (configuration not stated)

- IC50 (WiDr): 280 nM
Structure (SMILES): CC(=O)OC1CCn2c1nc1c2C(=O)C(C)=C(NC(=O)CCl)C1=N (configuration not stated)

- IC50 (WiDr): 300 nM
Structure (SMILES): CC(=O)OC1CCn2c1nc1c2C(=O)C(C)=CC1=O (configuration not stated)

- IC50 (WiDr): 150 nM
Structure (SMILES): CC(=O)NC1=C(C)C(=O)c2c(nc3n2CCC3OC(C)=O)C1=N (configuration not stated)

- IC50 (WiDr): 500 nM
Structure (SMILES): CC(=O)NC1=C(C)C(=O)c2c(nc3n2CCC3)C1=O

- IC50 (WiDr): 6000 nM
Structure (SMILES): CC(=O)NC1=C(C)C(=O)c2c(nc3n2CCC3OC(C)=O)C1=O (configuration not stated)

- IC50 (WiDr): 10 nM
- IC50 (A2780 [1]): 100 nM
- IC50 (2008/R [2]): Not Active
- IC50 (SW480): 7 nM
- IC50 (2008/S [3]): Not Active
- IC50 (A2780 [4]): 200 nM
- IC50 (RPMI-8226 [5]): 200 nM
Structure (SMILES): CO[C@@]12[C@H](COC(N)=O)C3=C(C(=O)C(C)=C(N)C3=O)N1C[C@@H]1N[C@@H]12 [MITOMYCIN]
